Assay results from ChEMBL document CHEMBL1938297, “Synthesis, radiofluorination and pharmacological evaluation of a fluoromethyl spirocyclic PET tracer for central σ1 receptors and comparison with fluoroalkyl homologs” (Bioorg Med Chem, 2012).

Columns and labels:
[1] = tested on: Femur; assay: Biodistribution in CD1 mouse femur at 300 kBq, iv after 60 mins by gamma counting; type: ADME, organism-based; conditions: in vivo, 1 h
Method in brief: (§1)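 Female CD-1 mice received [18F]1 (300 kBq) i.v.; 3–6 animals per time point anesthetized at 5, 30, 60 or 120 min p.i., blood and urine collected, animals euthanized by cervical dislocation, organs dissected and weighed. Radioactivity counted in a calibrated gamma counter; % ID/g = tissue counts / initial dose counts / tissue weight; means with SD.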

[2] = tested on: Mus musculus; assay: Biodistribution in CD1 mouse eye at 300 kBq, iv after 60 mins by gamma counting; type: ADME, organism-based; conditions: in vivo, 1 h; method in brief: as §1
[3] = tested on: Mus musculus; assay: Biodistribution in CD1 mouse fat at 300 kBq, iv after 60 mins by gamma counting; type: ADME, organism-based, Adipose tissue; conditions: in vivo, 1 h; method in brief: as §1
[4] = tested on: Cerebellum; assay: Biodistribution in CD1 mouse cerebellum at 300 kBq, iv after 120 mins by gamma counting; type: ADME, organism-based; conditions: in vivo, 2 h; method in brief: as §1
[5] = tested on: Heart; assay: Biodistribution in CD1 mouse heart at 300 kBq, iv after 120 mins by gamma counting; type: ADME, organism-based; conditions: in vivo, 2 h
Method in brief: (§2)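 Female CD-1 mice received the 18F tracer iv at 300 kBq in 0.9% NaCl containing 5% ethanol; 3–6 animals per time point (5, 30, 60, 120 min p.i.). Animals anaesthetized, blood and urine collected, killed by cervical luxation, organs dissected and weighed, counted in calibrated gamma counter. %ID/g = tissue counts / initial dose counts / tissue weight; mean with SD.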

[6] = tested on: Kidney; assay: Biodistribution in CD1 mouse kidney at 300 kBq, iv after 120 mins by gamma counting; type: ADME, organism-based; conditions: in vivo, 2 h; method in brief: as §2
[7] = tested on: Pancreas; assay: Biodistribution in CD1 mouse pancreas at 300 kBq, iv after 120 mins by gamma counting; type: ADME, organism-based; conditions: in vivo, 2 h; method in brief: as §2
[8] = tested on: Mus musculus; assay: Biodistribution in CD1 mouse adrenals at 300 kBq, iv after 120 mins by gamma counting; type: ADME, organism-based, Adrenal gland; conditions: in vivo, 2 h; method in brief: as §1
[9] = tested on: Muscle tissue; assay: Biodistribution in CD1 mouse muscle at 300 kBq, iv after 120 mins by gamma counting; type: ADME, organism-based; conditions: in vivo, 2 h; method in brief: as §2
[10] = tested on: Femur; assay: Biodistribution in CD1 mouse flushed femur at 300 kBq, iv after 120 mins by gamma counting; type: ADME, organism-based; conditions: in vivo, 2 h; method in brief: as §1
[11] = n-Octanol-phosphate-saline solution partition coefficient, log D of the compound at pH 7.2 by shake-flask method; type: physicochemical
Method in brief: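 Shake-flask distribution of the radioligand between n-octanol and aqueous buffer at pH 7.2, either phosphate buffer or phosphate-saline; n = 3.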

[12] = Metabolic stability in CD1 mouse brain homogenates assessed as compound remaining at 191 MBq, iv after 30 mins by radio-HPLC/TLC analysis; type: ADME, organism-based; conditions: brain homogenate, read-out: Stability
Method in brief: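 Female CD-1 mice were injected with the radiotracer via the tail vein and killed at 30 or 60 min p.i. Whole brains (n = 2 per time) were homogenised in 50 mM TRIS–HCl pH 7.4 at 4 °C and extracted twice with ice-cold acetonitrile. Concentrated extracts were analysed by radio-HPLC and radio-TLC to give % parent versus radiometabolites.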

[13] = tested on: Mus musculus; assay: Biodistribution in CD1 mouse dorsolateral periaqueductal gray in brain saggital section at 24 MBq, iv at 45 mins by autoradiography; type: ADME, organism-based; conditions: in vivo, 0.75 h
Method in brief: (§3)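 Female CD-1 mouse given [18F]1 (24 MBq) i.v. and sacrificed at 45 min. Brain hemispheres frozen in isopentane (−35 °C), cut into 12 µm sagittal cryosections, thaw-mounted, air-dried and exposed to 18F-sensitive storage phosphor screens. Anterior olfactory bulb served as nontarget region for target-to-nontarget ratios.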

[14] = tested on: Mus musculus; assay: Biodistribution in CD1 mouse lateral periaqueductal gray in brain saggital section at 24 MBq, iv at 45 mins by autoradiography; type: ADME, organism-based; conditions: in vivo, 0.75 h
Method in brief: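 Ex vivo autoradiography: female CD-1 mouse given 18F tracer iv (24 MBq), killed 45 min p.i.; brain hemispheres frozen in isopentane (−35 °C), 12 µm sagittal cryostat sections thaw-mounted, air-dried and exposed to 18F-sensitive phosphor screens. Regional uptake compared with anterior olfactory bulb as nontarget region (target-to-nontarget ratio).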

[15] = tested on: Mus musculus; assay: Biodistribution in CD1 mouse anterior olfactory bulb in brain saggital section at 24 MBq, iv at 45 mins by autoradiography; type: ADME, organism-based; conditions: in vivo, 0.75 h; method in brief: as §3
[16] = tested on: Brain; assay: Biodistribution in CD1 mouse brain at 300 kBq, iv after 5 mins by gamma counting; type: ADME, organism-based; conditions: in vivo; method in brief: as §1
[17] = tested on: Heart; assay: Biodistribution in CD1 mouse heart at 300 kBq, iv after 5 mins by gamma counting; type: ADME, organism-based; conditions: in vivo; method in brief: as §2
[18] = tested on: Lung; assay: Biodistribution in CD1 mouse lung at 300 kBq, iv after 5 mins by gamma counting; type: ADME, organism-based; conditions: in vivo; method in brief: as §2
[19] = tested on: Mus musculus; assay: Biodistribution in CD1 mouse small intestine at 300 kBq, iv after 5 mins by gamma counting; type: ADME, organism-based; conditions: in vivo; method in brief: as §2
[20] = Biodistribution in CD1 mouse intestinal content at 300 kBq, iv after 5 mins by gamma counting; type: ADME, organism-based, Intestine; conditions: in vivo; method in brief: as §2
[21] = tested on: Kidney; assay: Biodistribution in CD1 mouse kidney at 300 kBq, iv after 5 mins by gamma counting; type: ADME, organism-based; conditions: in vivo; method in brief: as §2
[22] = tested on: Spleen; assay: Biodistribution in CD1 mouse spleen at 300 kBq, iv after 5 mins by gamma counting; type: ADME, organism-based; conditions: in vivo; method in brief: as §2
[23] = tested on: Pancreas; assay: Biodistribution in CD1 mouse pancreas at 300 kBq, iv after 5 mins by gamma counting; type: ADME, organism-based; conditions: in vivo; method in brief: as §2
[24] = tested on: Mus musculus; assay: Biodistribution in CD1 mouse gonads at 300 kBq, iv after 5 mins by gamma counting; type: ADME, organism-based, Gonad; conditions: in vivo; method in brief: as §1
[25] = tested on: Muscle tissue; assay: Biodistribution in CD1 mouse muscle at 300 kBq, iv after 5 mins by gamma counting; type: ADME, organism-based; conditions: in vivo; method in brief: as §2
[26] = tested on: Femur; assay: Biodistribution in CD1 mouse femur at 300 kBq, iv after 5 mins by gamma counting; type: ADME, organism-based; conditions: in vivo; method in brief: as §1
[27] = tested on: Blood; assay: Biodistribution in CD1 mouse blood at 300 kBq, iv after 30 mins by gamma counting; type: ADME, organism-based; conditions: in vivo, 0.5 h; method in brief: as §1
[28] = tested on: Cerebellum; assay: Biodistribution in CD1 mouse cerebellum at 300 kBq, iv after 30 mins by gamma counting; type: ADME, organism-based; conditions: in vivo, 0.5 h; method in brief: as §1
[29] = tested on: Heart; assay: Biodistribution in CD1 mouse heart at 300 kBq, iv after 30 mins by gamma counting; type: ADME, organism-based; conditions: in vivo, 0.5 h; method in brief: as §2
[30] = tested on: Lung; assay: Biodistribution in CD1 mouse lung at 300 kBq, iv after 30 mins by gamma counting; type: ADME, organism-based; conditions: in vivo, 0.5 h; method in brief: as §2
[31] = tested on: Mus musculus; assay: Biodistribution in CD1 mouse small intestine at 300 kBq, iv after 30 mins by gamma counting; type: ADME, organism-based; conditions: in vivo, 0.5 h; method in brief: as §2
[32] = tested on: Liver; assay: Biodistribution in CD1 mouse liver at 300 kBq, iv after 30 mins by gamma counting; type: ADME, organism-based; conditions: in vivo, 0.5 h; method in brief: as §2
[33] = tested on: Urinary bladder; assay: Biodistribution in CD1 mouse bladder at 300 kBq, iv after 30 mins by gamma counting; type: ADME, organism-based; conditions: in vivo, 0.5 h; method in brief: as §1
[34] = tested on: Spleen; assay: Biodistribution in CD1 mouse spleen at 300 kBq, iv after 30 mins by gamma counting; type: ADME, organism-based; conditions: in vivo, 0.5 h; method in brief: as §2
[35] = tested on: Mus musculus; assay: Biodistribution in CD1 mouse thymus at 300 kBq, iv after 30 mins by gamma counting; type: ADME, organism-based; conditions: in vivo, 0.5 h; method in brief: as §2
[36] = tested on: Pancreas; assay: Biodistribution in CD1 mouse pancreas at 300 kBq, iv after 30 mins by gamma counting; type: ADME, organism-based; conditions: in vivo, 0.5 h; method in brief: as §2
[37] = tested on: Femur; assay: Biodistribution in CD1 mouse flushed femur at 300 kBq, iv after 30 mins by gamma counting; type: ADME, organism-based; conditions: in vivo, 0.5 h; method in brief: as §1
[38] = tested on: Mus musculus; assay: Biodistribution in CD1 mouse eye at 300 kBq, iv after 30 mins by gamma counting; type: ADME, organism-based; conditions: in vivo, 0.5 h; method in brief: as §1
[39] = tested on: Lung; assay: Biodistribution in CD1 mouse lung at 300 kBq, iv after 60 mins by gamma counting; type: ADME, organism-based; conditions: in vivo, 1 h; method in brief: as §2
[40] = tested on: Spleen; assay: Biodistribution in CD1 mouse spleen at 300 kBq, iv after 60 mins by gamma counting; type: ADME, organism-based; conditions: in vivo, 1 h; method in brief: as §2

[18F]CC1OC2(CCN(Cc3ccccc3)CC2)c2ccccc21 (stereo not given)
Drug uptake [1]: 1.75 % ID/g | Drug uptake [2]: 0.87 % ID/g | Drug uptake [3]: 2.02 % ID/g | Drug uptake [4]: 4.02 % ID/g | Drug uptake [5]: 3.05 % ID/g | Drug uptake [6]: 5.6 % ID/g | Drug uptake [7]: 11.99 % ID/g | Drug uptake [8]: 6.6 % ID/g | Drug uptake [9]: 1.16 % ID/g | Drug uptake [10]: 1.29 % ID/g | logD [11]: 2.39 | remaining at 0.5 h [12]: 90% | Drug uptake [13]: Active | Drug uptake [14]: Active | Drug uptake [15]: Active | Drug uptake [16]: 7.15 % ID/g | Drug uptake [17]: 7.33 % ID/g | Drug uptake [18]: 18.01 % ID/g | Drug uptake [19]: 19.78 % ID/g | Drug uptake [20]: 0.39 % ID/g | Drug uptake [21]: 14.93 % ID/g | Drug uptake [22]: 6.23 % ID/g | Drug uptake [23]: 11.22 % ID/g | Drug uptake [24]: 3.26 % ID/g | Drug uptake [25]: 2.12 % ID/g | Drug uptake [26]: 2.32 % ID/g | Drug uptake [27]: 0.35 % ID/g | Drug uptake [28]: 6.27 % ID/g | Drug uptake [29]: 4.57 % ID/g | Drug uptake [30]: 8.3 % ID/g | Drug uptake [31]: 18.82 % ID/g | Drug uptake [32]: 6.68 % ID/g | Drug uptake [33]: 3.86 % ID/g | Drug uptake [34]: 8.85 % ID/g | Drug uptake [35]: 4.83 % ID/g | Drug uptake [36]: 16.03 % ID/g | Drug uptake [37]: 1.42 % ID/g | Drug uptake [38]: 2 % ID/g | Drug uptake [39]: 8.32 % ID/g | Drug uptake [40]: 5.3 % ID/g
